Measurements reported in ChEMBL document CHEMBL3864172, “New Peptidomimetic Boronates for Selective Inhibition of the Chymotrypsin-like Activity of the 26S Proteasome” (ACS Med Chem Lett, 2016).
pIC50, pKi: −log10 of the molar value. Calls of active or inactive are those of the source. No cut-off for these calls is given here.

Tests used:
[1] = (§1) Cytotoxicity against human MCF7 cells harboring wild type p53 assessed as reduction in cell viability after 48 hrs by 7AAD-staining based FACS analysis; format: functional; settings: MCF7, 48 h, read-out: LD50 (the source's name)
Summary of the method: (§2)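 Cells were exposed for 48 h to compound titrations from 0 to 5000 nM. Cell death was read out by 7AAD staining, and the LD50 was taken from dose-response curves. n=3.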

[2] = Cytotoxicity against human MCF10A cells harboring wild type p53 assessed as reduction in cell viability after 48 hrs by 7AAD-staining based FACS analysis; format: toxicity, MCF-10A; settings: for CC50 at 48 h: MCF10A cells harboring wild type p53, read-out: LD50; for Activity: mcf-10a, 48 h; summary of the method: as §2
[3] = (§3) Cytotoxicity against human MDA-MB-468 cells harboring mutant p53 assessed as reduction in cell viability after 48 hrs by 7AAD-staining based FACS analysis; format: functional; settings: MDA-MB-468, 48 h, read-out: LD50 (the source's name); summary of the method: as §2
[4] = (§4) Cytotoxicity against human KGN cells harboring wild type p53 assessed as reduction in cell viability after 48 hrs by 7AAD-staining based FACS analysis; format: functional; settings: read-out: LD50 (the source's name); summary of the method: as §2
MDA-MB-468 [5] = assay: Inhibition of 26S proteasome in human MDA-MB-468 cells assessed as accumulation of high molecular weight polyubiquitin-conjugated proteins at 35 nM after 4 hrs by Western blot analysis; format: cell-based
[6] = Inhibition of trypsin like activity of rabbit 20S proteasome using Bz-Val-Gly-Arg-AMC as substrate preincubated for 15 mins followed by substrate addition measured after 2 hrs by fluorescence-based assay; design: species or system Oryctolagus cuniculus
[7] = (§5) Cytotoxicity against p53 deficient human SKOV3 cells assessed as reduction in cell viability after 48 hrs by 7AAD-staining based FACS analysis; format: functional; settings: SK-OV-3, 48 h, read-out: LD50 (the source's name); summary of the method: as §2
[8] = Terminal half life in human plasma at 20 mg/m2 iv, administered for 2 to 10 mins after dexamethasone addition by LC-MS/MS analysis; format: ADME, cell-free; settings: read-out: beta t1/2
[9] = Cytotoxicity against human LCL cells harboring wild type p53 assessed as reduction in cell viability after 48 hrs by 7AAD-staining based FACS analysis; format: toxicity; settings: for CC50 at 48 h: LCL cells harboring wild type p53, read-out: LD50; for Activity: lcl, 48 h; summary of the method: as §2
[10] = Cytotoxicity against human IMR90 cells harboring wild type p53 assessed as reduction in cell viability after 48 hrs by 7AAD-staining based FACS analysis; format: toxicity, IMR-90; settings: for CC50 at 48 h: IMR90 cells harboring wild type p53, read-out: LD50; for Activity: imr-90, 48 h; summary of the method: as §2
[11] = (§6) Cytotoxicity against human RD-ES cells harboring p53 mutant assessed as reduction in cell viability after 48 hrs by 7AAD-staining based FACS analysis; format: functional; settings: read-out: LD50 (the source's name); summary of the method: as §2
[12] = (§7) Cytotoxicity against human WE68 cells harboring wild type p53 assessed as reduction in cell viability after 48 hrs by 7AAD-staining based FACS analysis; format: functional; settings: WE68, 48 h, read-out: LD50 (the source's name); summary of the method: as §2
[13] = Inhibition of bovine alpha chymotrypsin using Ala-Ala-Phe-7-AMC as substrate measured for 10 mins by spectrophotometric analysis; design: species or system Bos taurus
Summary of the method: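 Enzyme was bovine α-chymotrypsin. Compounds were tested up to a top concentration of 25000 nM. Ki values are the mean of three separate experiments, with variation between experiments below ±10%.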

[14] = Cytotoxicity against HNDF cells harboring wild type p53 assessed as reduction in cell viability after 48 hrs by 7AAD-staining based FACS analysis; format: toxicity; settings: human; for CC50 at 48 h: HNDF cells harboring wild type p53, read-out: LD50; for Activity: hndf, 48 h; summary of the method: as §2
MCF7 [15] = assay: Inhibition of 26S proteasome in human MCF7 cells assessed as accumulation of high molecular weight polyubiquitin-conjugated proteins at 35 nM after 4 hrs by Western blot analysis; format: cell-based
[16] = Inhibition of caspase like activity of rabbit 20S proteasome using Ac-nLPnLD-AMC as substrate preincubated for 15 mins followed by substrate addition measured after 2 hrs by fluorescence-based assay; design: species or system Oryctolagus cuniculus
[17] = (§8) Cytotoxicity against human U266 cells harboring mutant p53 assessed as reduction in cell viability after 48 hrs by 7AAD-staining based FACS analysis; format: functional; settings: U-266, 48 h, read-out: LD50 (the source's name); summary of the method: as §2
[18] = Inhibition of chymotrypsin like activity of rabbit 20S proteasome using Suc-Leu-Leu-Val-Tyr-AMC as substrate preincubated for 15 mins followed by substrate addition measured after 2 hrs by fluorescence-based assay; design: species or system Oryctolagus cuniculus
[19] = Inhibition of chymotrypsin like activity of rabbit 20S proteasome using Suc-LLVY-AMC as substrate preincubated for 15 mins followed by substrate addition measured after 2 hrs by microplate-fluorometric analysis; design: species or system Oryctolagus cuniculus
Oryctolagus cuniculus = organism: Oryctolagus cuniculus; assay: Selectivity ratio of IC50 for caspase like activity of rabbit 20S proteasome to IC50 for chymotrypsin like activity of rabbit 20S proteasome
[20] = target: T1, Proteasome subunit beta type-8 (Mus musculus, UniProt P28063); assay: Inhibition of chymotrypsin like activity of mouse spleen 20S proteasome beta5i subunit using Suc-Leu-Leu-Val-Tyr-AMC as substrate preincubated for 15 mins followed by substrate addition measured after 2 hrs by fluorescence-based assay
T1 sequence (P28063 whole entry): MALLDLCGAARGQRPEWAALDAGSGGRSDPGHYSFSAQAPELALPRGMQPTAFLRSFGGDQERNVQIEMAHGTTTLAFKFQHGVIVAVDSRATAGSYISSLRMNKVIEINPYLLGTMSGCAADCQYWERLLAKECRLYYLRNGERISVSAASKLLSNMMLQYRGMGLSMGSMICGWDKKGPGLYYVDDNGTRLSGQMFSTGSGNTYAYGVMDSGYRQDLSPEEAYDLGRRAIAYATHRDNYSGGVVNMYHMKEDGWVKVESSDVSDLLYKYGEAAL

[21] = (§9) Cytotoxicity against human NCI-H929 cells harboring wild type p53 assessed as reduction in cell viability after 48 hrs by 7AAD-staining based FACS analysis; format: functional; settings: NCI-H929, 48 h, read-out: LD50 (the source's name); summary of the method: as §2
NCI-H929 = assay: as §9; format: functional; summary of the method: as §2
MCF7 [22] = assay: as §1; format: functional; summary of the method: as §2
U-266 [23] = assay: Selectivity ratio of LD50 for human U266 cells to LD50 for human NCI-H929 cells; format: functional
MDA-MB-468 [24] = assay: as §3; format: functional; summary of the method: as §2
KGN = assay: as §4; format: functional; summary of the method: as §2
[25] = Selectivity ratio of LD50 for human SKOV3 cells to LD50 for human KGN cells; format: functional
SK-OV-3 = assay: as §5; format: functional; summary of the method: as §2
RD-ES = assay: as §6; format: functional; summary of the method: as §2
WE68 = assay: as §7; format: functional; summary of the method: as §2
U-266 [26] = assay: as §8; format: functional; summary of the method: as §2

Structure (SMILES) | CC50 [1] | CC50 at 48 h [2] | CC50 [3] | CC50 [4] | polyubiquitin accumulation (active/inactive) (MDA-MB-468 [5]) | pIC50 [6] | CC50 [7] | CC50 at 48 h [9] | CC50 at 48 h [10] | CC50 [11] | CC50 [12] | pKi [13] | CC50 at 48 h [14] | Polyubiquitin-conjugate accumulation (MCF7 [15]) | pIC50 [16] | CC50 [17] | pIC50 [18] | Ratio IC50 (Oryctolagus cuniculus) | pIC50 [20] | CC50 [21] | further results
CC(C)C[C@H](NC(=O)[C@H](CCc1ccccc1)NC(=O)CN1CCOCC1)C(=O)N[C@@H](Cc1ccccc1)C(=O)N[C@@H](CC(C)C)C(=O)[C@@]1(C)CO1 [CARFILZOMIB] | 4500 nM | 320 nM | 330 nM | 450 nM | Active | < 4.60 | 320 nM | 30 nM | 130 nM | 43 nM | 80 nM | < 4.60 | 350 nM | Active | < 4.60 | 60 nM | 7.64 |  |  |  | half-life [8]: 5 to 20 min
C#CCOc1ccc(C[C@@H](C=O)NC(=O)[C@@H](NC(=O)[C@H](CCCCN=[N+]=[N-])NC(=O)OCc2ccccc2)[C@H](C)CC)cc1 |  |  |  |  |  |  |  |  |  |  |  |  |  |  |  |  |  |  |  |  | pIC50 [19]: 7.68
C=CCOc1ccc(CCC(=O)c2ccc(C(=O)N[C@@H](Cc3ccc(OCC=C)cc3)C(=O)N[C@@H](Cc3ccccc3)B3O[C@@H]4C[C@@H]5C[C@@H](C5(C)C)[C@]4(C)O3)[nH]2)cc1 |  |  |  |  |  | < 4.60 |  |  |  |  |  | 5.88 |  |  | 5.48 |  | 6.98 | 32.1 | 6.95 |  | 
CC[C@H](C)[C@H](NC(=O)[C@H](CCCCN=[N+]=[N-])NC(=O)OCc1ccccc1)C(=O)N[C@@H](CC(C)C)B1O[C@@H]2C[C@@H]3C[C@@H](C3(C)C)[C@]2(C)O1 | 1500 nM | 5000 nM | 30 nM | 65 nM | Active | < 4.60 | 370 nM | 30 nM | 200 nM | 35 nM | 35 nM | < 4.60 | 500 nM | Active | 5.80 | 15 nM | 7.85 | 113 | 6.93 | 6.4 nM | Activity (NCI-H929): Dose-dependent effect; Activity (MCF7 [22]): Dose-dependent effect; Activity [2]: Dose-dependent effect; Selectivity ratio (U-266 [23]): 2; Activity (MDA-MB-468 [24]): Dose-dependent effect; Activity (KGN): Dose-dependent effect; Selectivity ratio [25]: 5; Activity (SK-OV-3): Dose-dependent effect; Activity [9]: Dose-dependent effect; Activity [10]: Dose-dependent effect; Activity (RD-ES): Dose-dependent effect; Activity (WE68): Dose-dependent effect; Activity [14]: Dose-dependent effect; Activity (U-266 [26]): Dose-dependent effect
CC[C@H](C)[C@H](NC(=O)[C@H](CCCCN=[N+]=[N-])NC(=O)OCc1ccccc1)C(=O)N[C@@H](Cc1ccccc1)B1O[C@@H]2C[C@@H]3C[C@@H](C3(C)C)[C@]2(C)O1 | 79 nM | 1250 nM | 24 nM | 48 nM |  | < 4.60 | 46 nM |  | 8 nM | 33 nM | 14 nM | 5.15 | 60 nM |  | 5.61 | 14 nM | 7.68 | 117 | 7.86 | 12 nM | Activity (NCI-H929): Dose-dependent effect; Activity (MCF7 [22]): Dose-dependent effect; Activity [2]: Dose-dependent effect; Activity (MDA-MB-468 [24]): Dose-dependent effect; Activity (KGN): Dose-dependent effect; Activity (SK-OV-3): Dose-dependent effect; Activity [9]: Dose-dependent effect; Activity [10]: Dose-dependent effect; Activity (RD-ES): Dose-dependent effect; Activity (WE68): Dose-dependent effect; Activity [14]: Dose-dependent effect; Activity (U-266 [26]): Dose-dependent effect
C=CCOc1ccc(CCC(=O)c2ccc(C(=O)N[C@@H](Cc3ccc(OCC=C)cc3)C(=O)N[C@@H](CC(C)C)B3O[C@@H]4C[C@@H]5C[C@@H](C5(C)C)[C@]4(C)O3)[nH]2)cc1 | 3000 nM | 9000 nM | 50 nM | 180 nM | Active | < 4.60 | 1500 nM | 90 nM | 150 nM | 65 nM | 65 nM | < 4.60 | 1080 nM | Active | 5.38 | 29 nM | 7.68 | 200 | 6.32 | 9 nM | Activity (NCI-H929): Dose-dependent effect; Activity (MCF7 [22]): Dose-dependent effect; Activity [2]: Dose-dependent effect; Selectivity ratio (U-266 [23]): 2; Activity (MDA-MB-468 [24]): Dose-dependent effect; Activity (KGN): Dose-dependent effect; Selectivity ratio [25]: 5; Activity (SK-OV-3): Dose-dependent effect; Activity [9]: Dose-dependent effect; Activity [10]: Dose-dependent effect; Activity (RD-ES): Dose-dependent effect; Activity (WE68): Dose-dependent effect; Activity [14]: Dose-dependent effect; Activity (U-266 [26]): Dose-dependent effect
CC(C)C[C@H](NC(=O)[C@H](Cc1ccccc1)NC(=O)c1cnccn1)B(O)O [BORTEZOMIB] | 9800 nM | 1500 nM | 37 nM | 180 nM | Active | < 4.60 | 1600 nM | 20 nM | 130 nM | 40 nM | 100 nM | 5.74 | 480 nM | Active | 6.96 | 18 nM | 7.46 |  | 7.77 | 6.6 nM | 
